Assay [1] concerns the target Sodium channel protein type 5 subunit alpha (Homo sapiens, UniProt Q14524). As to the kind of experiment: Inhibition of human Nav1.5 expressed in HEK293 cells assessed as inward peak current by ion-works quattro patch clamp electrophysiology method. Type of assay: cell-based. Summed up: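 Stable HEK293 line expressing human NaV1.5, recorded by population patch clamp on the IonWorks Quattro.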

Assay [2] addresses Sodium channel protein type 9 subunit alpha (Homo sapiens, UniProt Q15858). As to the kind of experiment: Inhibition of human Nav1.7 expressed in HEK293 cells assessed as inward peak current by ion-works quattro patch clamp electrophysiology method. It is filed as cell-based.

The structures appear in SMILES notation. Positions of bridges follow the written chain, without caps; N, C: chain ends. Residues, ends and D or L forms follow the SMILES beside them.

Chain of Sodium channel protein type 5 subunit alpha (Q14524 whole entry): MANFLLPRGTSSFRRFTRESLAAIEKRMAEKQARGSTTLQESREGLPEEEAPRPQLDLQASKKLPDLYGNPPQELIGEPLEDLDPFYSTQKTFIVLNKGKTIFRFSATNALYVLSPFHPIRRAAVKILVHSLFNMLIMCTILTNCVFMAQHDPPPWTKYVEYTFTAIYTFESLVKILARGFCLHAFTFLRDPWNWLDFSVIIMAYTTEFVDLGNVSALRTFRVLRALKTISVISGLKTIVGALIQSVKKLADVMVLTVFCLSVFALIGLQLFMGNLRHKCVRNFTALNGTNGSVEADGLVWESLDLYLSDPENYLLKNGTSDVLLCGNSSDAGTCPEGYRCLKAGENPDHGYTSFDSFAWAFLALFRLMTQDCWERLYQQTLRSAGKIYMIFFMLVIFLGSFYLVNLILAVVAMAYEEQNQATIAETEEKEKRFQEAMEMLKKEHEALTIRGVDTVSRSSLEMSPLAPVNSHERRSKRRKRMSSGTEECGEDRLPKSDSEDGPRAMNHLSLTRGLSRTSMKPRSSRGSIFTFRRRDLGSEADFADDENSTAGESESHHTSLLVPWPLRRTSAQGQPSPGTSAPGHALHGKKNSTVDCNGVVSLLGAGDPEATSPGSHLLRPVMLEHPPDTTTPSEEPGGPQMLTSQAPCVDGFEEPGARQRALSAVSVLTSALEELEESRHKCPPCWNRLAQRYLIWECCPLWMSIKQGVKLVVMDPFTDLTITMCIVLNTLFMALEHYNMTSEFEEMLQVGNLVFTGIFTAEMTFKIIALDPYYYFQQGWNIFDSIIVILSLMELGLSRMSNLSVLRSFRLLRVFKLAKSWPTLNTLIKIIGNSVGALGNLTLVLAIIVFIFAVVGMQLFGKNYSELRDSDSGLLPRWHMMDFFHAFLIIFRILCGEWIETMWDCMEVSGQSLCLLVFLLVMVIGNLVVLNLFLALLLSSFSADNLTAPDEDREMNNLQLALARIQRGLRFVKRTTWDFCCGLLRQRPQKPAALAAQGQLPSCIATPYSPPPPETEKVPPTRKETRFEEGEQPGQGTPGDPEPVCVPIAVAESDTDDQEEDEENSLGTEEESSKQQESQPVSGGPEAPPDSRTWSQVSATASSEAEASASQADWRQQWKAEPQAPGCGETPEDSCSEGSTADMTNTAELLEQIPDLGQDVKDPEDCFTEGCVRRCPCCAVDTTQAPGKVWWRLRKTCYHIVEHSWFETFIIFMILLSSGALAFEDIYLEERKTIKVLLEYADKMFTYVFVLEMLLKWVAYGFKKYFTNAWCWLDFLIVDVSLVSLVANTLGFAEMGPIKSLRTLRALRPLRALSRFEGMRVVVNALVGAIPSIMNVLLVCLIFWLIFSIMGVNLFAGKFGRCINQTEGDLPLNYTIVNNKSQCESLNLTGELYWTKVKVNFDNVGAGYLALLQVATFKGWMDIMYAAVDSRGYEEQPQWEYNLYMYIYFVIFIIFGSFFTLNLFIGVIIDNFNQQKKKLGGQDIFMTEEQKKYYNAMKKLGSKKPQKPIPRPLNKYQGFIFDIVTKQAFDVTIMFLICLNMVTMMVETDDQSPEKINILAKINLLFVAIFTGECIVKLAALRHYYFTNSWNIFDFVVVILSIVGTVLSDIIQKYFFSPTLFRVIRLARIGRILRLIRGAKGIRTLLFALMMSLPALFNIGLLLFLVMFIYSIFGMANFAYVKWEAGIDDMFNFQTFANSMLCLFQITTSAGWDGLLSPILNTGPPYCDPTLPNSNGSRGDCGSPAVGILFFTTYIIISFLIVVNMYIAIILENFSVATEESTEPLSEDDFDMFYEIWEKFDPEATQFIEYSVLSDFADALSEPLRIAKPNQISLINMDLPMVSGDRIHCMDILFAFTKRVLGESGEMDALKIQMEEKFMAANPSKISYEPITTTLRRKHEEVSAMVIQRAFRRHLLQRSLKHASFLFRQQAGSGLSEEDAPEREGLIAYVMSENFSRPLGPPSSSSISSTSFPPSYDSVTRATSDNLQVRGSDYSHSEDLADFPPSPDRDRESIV
Chain of Sodium channel protein type 9 subunit alpha (Q15858 whole entry): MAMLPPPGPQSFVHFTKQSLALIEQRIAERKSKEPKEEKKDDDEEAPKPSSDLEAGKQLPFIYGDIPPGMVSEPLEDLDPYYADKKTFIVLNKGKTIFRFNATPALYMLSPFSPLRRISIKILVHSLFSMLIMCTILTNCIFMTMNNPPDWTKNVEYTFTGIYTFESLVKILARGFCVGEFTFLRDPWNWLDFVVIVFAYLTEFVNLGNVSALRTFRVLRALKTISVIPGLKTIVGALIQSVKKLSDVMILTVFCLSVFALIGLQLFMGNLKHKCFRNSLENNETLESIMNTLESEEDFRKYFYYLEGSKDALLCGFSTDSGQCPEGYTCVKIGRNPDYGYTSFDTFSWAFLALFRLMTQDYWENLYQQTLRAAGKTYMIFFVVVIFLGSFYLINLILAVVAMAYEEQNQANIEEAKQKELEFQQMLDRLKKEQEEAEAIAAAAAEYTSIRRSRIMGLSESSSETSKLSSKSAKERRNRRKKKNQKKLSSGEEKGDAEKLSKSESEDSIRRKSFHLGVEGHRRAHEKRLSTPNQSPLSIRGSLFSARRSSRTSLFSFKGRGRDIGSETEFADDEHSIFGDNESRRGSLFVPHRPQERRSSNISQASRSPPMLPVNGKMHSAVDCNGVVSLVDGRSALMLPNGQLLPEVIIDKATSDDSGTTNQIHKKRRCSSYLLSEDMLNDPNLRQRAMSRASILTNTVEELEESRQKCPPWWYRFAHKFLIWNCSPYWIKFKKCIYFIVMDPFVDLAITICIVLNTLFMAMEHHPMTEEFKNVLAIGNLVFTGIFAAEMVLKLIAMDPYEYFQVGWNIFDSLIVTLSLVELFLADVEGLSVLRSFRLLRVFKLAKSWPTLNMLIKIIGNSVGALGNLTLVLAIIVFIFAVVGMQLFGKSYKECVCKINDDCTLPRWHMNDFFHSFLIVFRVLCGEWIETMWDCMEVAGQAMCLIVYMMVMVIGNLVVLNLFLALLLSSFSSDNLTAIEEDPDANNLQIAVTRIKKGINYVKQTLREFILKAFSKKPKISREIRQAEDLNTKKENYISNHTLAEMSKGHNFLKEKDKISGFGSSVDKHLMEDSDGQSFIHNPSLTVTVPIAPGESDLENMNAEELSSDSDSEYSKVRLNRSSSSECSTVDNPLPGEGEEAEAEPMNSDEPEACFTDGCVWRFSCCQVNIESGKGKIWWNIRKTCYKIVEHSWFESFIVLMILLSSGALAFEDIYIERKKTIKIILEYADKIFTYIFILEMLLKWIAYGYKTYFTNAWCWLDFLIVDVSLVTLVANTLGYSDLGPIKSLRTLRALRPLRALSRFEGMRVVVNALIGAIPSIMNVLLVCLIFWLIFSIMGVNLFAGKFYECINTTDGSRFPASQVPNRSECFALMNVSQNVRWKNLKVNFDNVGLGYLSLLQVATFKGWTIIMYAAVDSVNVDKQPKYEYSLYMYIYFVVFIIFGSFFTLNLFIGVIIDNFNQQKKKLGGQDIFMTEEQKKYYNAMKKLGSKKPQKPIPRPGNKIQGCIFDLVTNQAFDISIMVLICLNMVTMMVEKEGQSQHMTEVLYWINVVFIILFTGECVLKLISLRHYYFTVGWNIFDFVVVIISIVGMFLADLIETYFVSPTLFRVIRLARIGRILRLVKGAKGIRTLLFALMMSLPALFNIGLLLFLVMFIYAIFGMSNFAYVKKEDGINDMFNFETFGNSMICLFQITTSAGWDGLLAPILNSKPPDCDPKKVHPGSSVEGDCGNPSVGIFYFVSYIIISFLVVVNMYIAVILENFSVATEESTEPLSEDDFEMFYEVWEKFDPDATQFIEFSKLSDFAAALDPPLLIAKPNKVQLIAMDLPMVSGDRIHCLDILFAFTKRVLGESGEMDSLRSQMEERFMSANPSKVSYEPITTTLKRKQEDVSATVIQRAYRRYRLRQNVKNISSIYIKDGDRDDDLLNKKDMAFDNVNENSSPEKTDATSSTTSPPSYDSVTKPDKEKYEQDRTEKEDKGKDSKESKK

With `CC[C@H](C)[C@@H]1NC(=O)[C@@H]2CSSC[C@@H]3NC(=O)[C@H](C(C)C)NC(=O)[C@H](CC(C)C)NC(=O)[C@H](CC(N)=O)NC(=O)[C@@H]4CCCN4C(=O)[C@H](CCCNC(=N)N)NC(=O)[C@H](CSSC[C@H](NC(=O)[C@@H](N)CC(=O)O)C(=O)N[C@@H](CC(C)C)C(=O)NCC(=O)N[C@@H](Cc4ccccc4)C(=O)N[C@@H](CCSC)C(=O)N[C@@H](CCCNC(=N)N)C(=O)N[C@@H](CCCCN)C(=O)N2)NC(=O)[C@H](CSSC[C@@H](C(=O)N[C@@H](CCCCN)C(N)=O)NC(=O)[C@H](Cc2c[nH]c4ccccc24)NC(=O)[C@H](CCCCN)NC(=O)[C@H](Cc2cnc[nH]2)NC(=O)[C@H]([C@@H](C)O)NC(=O)[C@H](CCCNC(=N)N)NC(=O)[C@H](CO)NC3=O)NC(=O)[C@H](CCCCN)NC(=O)[C@H](CC(=O)O)NC(=O)[C@H](CC(N)=O)NC(=O)[C@H](CC(=O)O)NC(=O)[C@@H]2CCCN2C1=O` (H-DCLGFMRKCIPDNDKCCRPNLVCSRTHKWCK-NH2; disulfide 2-17, 9-23, 16-30), the 50% inhibitory concentration (IC50) in assay [1] and in assay [2] was more than 5 µM in each case.
Turning to `CC[C@H](C)[C@@H]1NC(=O)[C@@H]2CSSC[C@@H]3NC(=O)[C@H](C(C)C)NC(=O)[C@H](CC(C)C)NC(=O)[C@H](CC(N)=O)NC(=O)[C@@H]4CCCN4C(=O)[C@H](CCCNC(=N)N)NC(=O)[C@H](CSSC[C@H](NC(=O)[C@@H](N)CC(=O)O)C(=O)N[C@@H](CC(C)C)C(=O)NCC(=O)N[C@@H](Cc4ccccc4)C(=O)N[C@@H](CCSC)C(=O)N[C@@H](CCCNC(=N)N)C(=O)N[C@@H](CCCCN)C(=O)N2)NC(=O)[C@H](CSSC[C@@H](C(=O)N[C@@H](CCCCN)C(=O)N[C@@H](Cc2ccc(O)cc2)C(=O)N[C@H](C(=O)N[C@@H](CCC(=O)O)C(N)=O)C(C)C)NC(=O)[C@H](Cc2c[nH]c4ccccc24)NC(=O)[C@H](CCCCN)NC(=O)[C@H](Cc2cnc[nH]2)NC(=O)[C@H]([C@@H](C)O)NC(=O)[C@H](CCCNC(=N)N)NC(=O)[C@H](CO)NC3=O)NC(=O)[C@H](CCCCN)NC(=O)[C@H](CC(=O)O)NC(=O)[C@H](CC(N)=O)NC(=O)[C@H](CC(=O)O)NC(=O)[C@@H]2CCCN2C1=O` (H-DCLGFMRKCIPDNDKCCRPNLVCSRTHKWCKYVE-NH2; disulfide 2-17, 9-23, 16-30), the IC50 in assay [1] and in assay [2] was more than 5 µM in each case.
As for `CC[C@H](C)[C@@H]1NC(=O)[C@H]2CSSC[C@H]3NC(=O)[C@H](C(C)C)NC(=O)[C@H](CC(C)C)NC(=O)[C@H](CC(N)=O)NC(=O)[C@@H]4CCCN4C(=O)[C@H](CCCNC(=N)N)NC(=O)[C@H](CSSC[C@H](NC(=O)[C@@H](N)CC(=O)O)C(=O)N[C@@H](CC(C)C)C(=O)NCC(=O)N[C@@H](Cc4ccccc4)C(=O)N[C@@H](CCSC)C(=O)N[C@@H](CCCNC(=N)N)C(=O)N[C@@H](CCCCN)C(=O)N2)NC(=O)[C@@H](CSSC[C@@H](C(=O)N[C@@H](CCCCN)C(=O)N[C@@H](Cc2ccc(O)cc2)C(=O)N[C@H](C(=O)N[C@@H](Cc2ccccc2)C(N)=O)C(C)C)NC(=O)[C@H](Cc2c[nH]c4ccccc24)NC(=O)[C@H](CCCCN)NC(=O)[C@H](C)NC(=O)[C@H]([C@@H](C)O)NC(=O)[C@H](CCCNC(=N)N)NC(=O)[C@H](CO)NC3=O)NC(=O)[C@H](CCCCN)NC(=O)[C@H](CC(=O)O)NC(=O)[C@H](CC(N)=O)NC(=O)[C@H](CC(=O)O)NC(=O)[C@@H]2CCCN2C1=O`, the IC50 in assay [1] was more than 5 µM; in assay [2], 0.97 µM.
For `CC[C@H](C)[C@@H]1NC(=O)[C@@H]2CSSC[C@@H]3NC(=O)[C@H](C(C)C)NC(=O)[C@H](CC(C)C)NC(=O)[C@H](CC(N)=O)NC(=O)[C@@H]4CCCN4C(=O)[C@H](CCCNC(=N)N)NC(=O)[C@H](CSSC[C@H](NC(=O)[C@@H](N)CC(=O)O)C(=O)N[C@@H](CC(C)C)C(=O)NCC(=O)N[C@@H](Cc4ccccc4)C(=O)N[C@@H](CCSC)C(=O)N[C@@H](CCCNC(=N)N)C(=O)N[C@@H](CCCCN)C(=O)N2)NC(=O)[C@H](CSSC[C@@H](C(=O)N[C@@H](CCCCN)C(=O)N[C@@H](Cc2ccc(O)cc2)C(=O)N[C@H](C(=O)N[C@@H](Cc2ccccc2)C(N)=O)C(C)C)NC(=O)[C@H](Cc2c[nH]c4ccccc24)NC(=O)[C@H](CCCCN)NC(=O)[C@H](Cc2cnc[nH]2)NC(=O)[C@H]([C@@H](C)O)NC(=O)[C@H](CCCNC(=N)N)NC(=O)[C@H](CO)NC3=O)NC(=O)[C@H](CCCNC(=N)N)NC(=O)[C@H](CC(=O)O)NC(=O)[C@H](CC(N)=O)NC(=O)[C@H](CC(=O)O)NC(=O)[C@@H]2CCCN2C1=O` (H-DCLGFMRKCIPDNDRCCRPNLVCSRTHKWCKYVF-NH2; disulfide 2-17, 9-23, 16-30), in that order: more than 5 µM and 0.22 µM.
With `CC[C@H](C)[C@@H]1NC(=O)[C@@H]2CSSC[C@@H]3NC(=O)[C@H](C(C)C)NC(=O)[C@H](CC(C)C)NC(=O)[C@H](CC(N)=O)NC(=O)[C@@H]4CCCN4C(=O)[C@H](CCCNC(=N)N)NC(=O)[C@H](CSSC[C@H](NC(=O)[C@@H](N)CC(=O)O)C(=O)N[C@@H](CC(C)C)C(=O)NCC(=O)N[C@@H](Cc4ccccc4)C(=O)N[C@@H](CCCNC(=N)N)C(=O)N[C@@H](CCCNC(=N)N)C(=O)N[C@@H](CCCCN)C(=O)N2)NC(=O)[C@H](CSSC[C@@H](C(=O)N[C@@H](CCCCN)C(=O)N[C@@H](Cc2ccc(O)cc2)C(=O)N[C@H](C(=O)N[C@@H](Cc2ccccc2)C(N)=O)C(C)C)NC(=O)[C@H](Cc2c[nH]c4ccccc24)NC(=O)[C@H](CCCCN)NC(=O)[C@H](Cc2cnc[nH]2)NC(=O)[C@H]([C@@H](C)O)NC(=O)[C@H](CCCNC(=N)N)NC(=O)[C@H](CO)NC3=O)NC(=O)[C@H](CCCCN)NC(=O)[C@H](CC(=O)O)NC(=O)[C@H](CC(N)=O)NC(=O)[C@H](CC(=O)O)NC(=O)[C@@H]2CCCN2C1=O` (H-DCLGFRRKCIPDNDKCCRPNLVCSRTHKWCKYVF-NH2; disulfide 2-17, 9-23, 16-30), the concentration for half-maximal inhibition (IC50) in assay [1] was more than 5 µM; in assay [2], more than 4.9 µM.
For the molecule `CC[C@H](C)[C@@H]1NC(=O)[C@@H]2CSSC[C@@H]3NC(=O)[C@H](C(C)C)NC(=O)[C@H](CC(C)C)NC(=O)[C@H](CC(N)=O)NC(=O)[C@@H]4CCCN4C(=O)[C@H](CCCNC(=N)N)NC(=O)[C@H](CSSC[C@H](NC(=O)[C@@H](N)CC(=O)O)C(=O)N[C@@H](CC(C)C)C(=O)NCC(=O)N[C@@H](Cc4ccccc4)C(=O)N[C@@H](CCSC)C(=O)N[C@@H](CCCNC(=N)N)C(=O)N[C@@H](CCCCN)C(=O)N2)NC(=O)[C@H](CSSC[C@@H](C(=O)N[C@@H](CCCCN)C(=O)N[C@@H](Cc2ccc(O)cc2)C(=O)N[C@H](C(=O)N[C@@H](Cc2ccccc2)C(N)=O)C(C)C)NC(=O)[C@H](Cc2c[nH]c4ccccc24)NC(=O)[C@H](CCCCN)NC(=O)[C@H](Cc2cnc[nH]2)NC(=O)[C@H](CCC(=O)O)NC(=O)[C@H](CCCNC(=N)N)NC(=O)[C@H](CO)NC3=O)NC(=O)[C@H](CCCCN)NC(=O)[C@H](CC(=O)O)NC(=O)[C@H](CC(N)=O)NC(=O)[C@H](CC(=O)O)NC(=O)[C@@H]2CCCN2C1=O` (H-DCLGFMRKCIPDNDKCCRPNLVCSREHKWCKYVF-NH2; disulfide 2-17, 9-23, 16-30), the IC50 in assay [1] was more than 5 µM; in assay [2], 0.69 µM.
In the same order, the values of `CC[C@H](C)[C@@H]1NC(=O)[C@@H]2CSSC[C@@H]3NC(=O)[C@H](C(C)C)NC(=O)[C@H](CC(C)C)NC(=O)[C@H](CC(N)=O)NC(=O)[C@@H]4CCCN4C(=O)[C@H](CCCNC(=N)N)NC(=O)[C@H](CSSC[C@H](NC(=O)[C@@H](N)CC(=O)O)C(=O)N[C@@H](CC(C)C)C(=O)NCC(=O)N[C@@H](Cc4ccccc4)C(=O)N[C@@H](CCSC)C(=O)N[C@@H](CCCNC(=N)N)C(=O)N[C@@H](CCCCN)C(=O)N2)NC(=O)[C@H](CSSC[C@@H](C(=O)N[C@@H](CCCCN)C(=O)N[C@@H](Cc2ccc(O)cc2)C(=O)N[C@H](C(=O)N[C@@H](CCCCN)C(N)=O)C(C)C)NC(=O)[C@H](Cc2c[nH]c4ccccc24)NC(=O)[C@H](CCCCN)NC(=O)[C@H](Cc2cnc[nH]2)NC(=O)[C@H]([C@@H](C)O)NC(=O)[C@H](CCCNC(=N)N)NC(=O)[C@H](CO)NC3=O)NC(=O)[C@H](CCCCN)NC(=O)[C@H](CC(=O)O)NC(=O)[C@H](CC(N)=O)NC(=O)[C@H](CC(=O)O)NC(=O)[C@@H]2CCCN2C1=O` (H-DCLGFMRKCIPDNDKCCRPNLVCSRTHKWCKYVK-NH2; disulfide 2-17, 9-23, 16-30) are more than 5 µM and more than 5 µM.
For `CC[C@H](C)[C@@H]1NC(=O)[C@H]2CSSC[C@H]3NC(=O)[C@H](C(C)C)NC(=O)[C@H](CC(C)C)NC(=O)[C@H](CC(N)=O)NC(=O)[C@@H]4CCCN4C(=O)[C@H](CCCNC(=N)N)NC(=O)[C@H](CSSC[C@H](NC(=O)[C@@H](N)CC(=O)O)C(=O)N[C@@H](CC(C)C)C(=O)NCC(=O)N[C@@H](Cc4ccccc4)C(=O)N[C@@H](CCSC)C(=O)N[C@@H](CCCNC(=N)N)C(=O)N[C@@H](CCCCN)C(=O)N2)NC(=O)[C@@H](CSSC[C@@H](C(=O)N[C@@H](C)C(=O)N[C@@H](Cc2ccc(O)cc2)C(=O)N[C@H](C(=O)N[C@@H](Cc2ccccc2)C(N)=O)C(C)C)NC(=O)[C@H](Cc2c[nH]c4ccccc24)NC(=O)[C@H](CCCCN)NC(=O)[C@H](Cc2cnc[nH]2)NC(=O)[C@H]([C@@H](C)O)NC(=O)[C@H](CCCNC(=N)N)NC(=O)[C@H](CO)NC3=O)NC(=O)[C@H](CCCCN)NC(=O)[C@H](CC(=O)O)NC(=O)[C@H](CC(N)=O)NC(=O)[C@H](CC(=O)O)NC(=O)[C@@H]2CCCN2C1=O`, in that order: more than 5 µM and more than 5 µM.

For the origin of these results see ChEMBL document CHEMBL3797186, “Single Residue Substitutions That Confer Voltage-Gated Sodium Ion Channel Subtype Selectivity in the NaV1.7 Inhibitory Peptide GpTx-1” (J Med Chem, 2016).
